Reference: PubChem BioAssay AID720543 (The Scripps Research Institute Molecular Screening Center, 2013)
About 2,000 (0.54%) of roughly 370,000 compounds were called active.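 The calls were made as follows: active = inhibition exceeding the mean over every tested compound plus 3 SD (cut at about 30% in these data); inactive = the rest.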 This excerpt belongs to a sample that is enriched for actives.

These compounds were tested against (Lyso)-N-acylphosphatidylethanolamine lipase (Mus musculus) (UniProt Q8VD66) (assay: ABHD4 inhibitors, primary screen, biochemical, fluorescence polarization, mouse (AID 720543;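 also: 0% = plate median of compound wells and 100% = S159A mutant with DMSO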)). Details: purified mABHD4, FP-Rh probe fluorescence polarization; at 8.92 µM; hits give high values.
Chain of (Lyso)-N-acylphosphatidylethanolamine lipase (Mus musculus) (Q8VD66 whole entry, looked up): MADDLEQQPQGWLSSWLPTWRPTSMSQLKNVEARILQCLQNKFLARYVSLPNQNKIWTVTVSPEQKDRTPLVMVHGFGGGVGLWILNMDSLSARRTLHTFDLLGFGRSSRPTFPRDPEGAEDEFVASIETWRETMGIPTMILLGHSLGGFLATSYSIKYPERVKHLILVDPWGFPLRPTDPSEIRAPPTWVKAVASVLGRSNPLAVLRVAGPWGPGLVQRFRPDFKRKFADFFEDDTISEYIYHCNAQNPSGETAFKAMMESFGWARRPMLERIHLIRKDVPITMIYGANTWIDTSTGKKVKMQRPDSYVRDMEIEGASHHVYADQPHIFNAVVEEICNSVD
Procedure, shortened: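 system = mouse ABHD4 enzyme, wild type | medium = HEPES pH 7.0, NaCl, Pluronic buffer | also added = FP-Rh probe | incubation = Enzyme–compound pre-incubation 45 min, then probe 60 min, both 25 °C | technique = fluorescence polarization, excitation 525 nm, emission 598 nm, BODIPY TMR filters | controls = S159A mutant high control, sample median low control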
With Nc1ccc2nc3c(=O)[nH]c(=S)[nH]c3nc2c1 the inhibition was 53.6% (active). With C=CCN1C(C(=O)OC)CN(Cc2cn(Cc3ccccc3)nn2)CCS1(=O)=O (centres undefined) the inhibition was -0.95% (inactive). With O=C(Nc1cc(S(=O)(=O)Nc2ccc(Cl)cc2)ccc1O)c1ccc(F)cc1F the inhibition was -6.3% (inactive). In the case of COC(CNC(=O)[C@H](Cc1ccccc1)NC1(C(=O)NC2CCCCC2)CCCCC1)OC, the inhibition is reported as 3.57% (inactive). With Cc1ccc2c(C(=O)CN3CCCC3)c(C)[nH]c2c1 the inhibition was 0.49% (inactive). For Cc1ccc(S(=O)(=O)N[C@H](CO)C(C)C)cc1, the inhibition was -3.46% (inactive). In the case of NNc1nc2c(Cl)cccc2s1, the inhibition is reported as 70.2% (active). In the case of NC(=O)CCC(NS(=O)(=O)c1ccc(Cl)cc1)C(=O)NCc1ccccc1Cl (centres undefined), the inhibition is reported as 1.64% (inactive). For CCOc1cc(C(=O)N2CCc3cc(OC)c(OC)cc3C2)ccc1OC(F)F, the inhibition was -1.64% (inactive). In the case of CCC(=O)Nc1ccc2c(c1)C(=O)N(C)[C@@H]1CC[C@@H](CC(=O)NCCc3ccccc3)O[C@H]1CO2, the inhibition is reported as -0.19% (inactive). For CCOc1ccc(/C(O)=C2\C(=O)C(=O)N(c3ccc(OC)cc3)C2c2ccccc2[N+](=O)[O-])cc1 (centres undefined), the inhibition was 5.37% (inactive). For Cc1cccc(C2C3=C(CCCC3=O)N=C3c4ccccc4C(=O)C32)c1 (centres undefined), the inhibition was 25.7% (inactive). With Cc1ccc(-c2nc(C3CCCN(S(=O)(=O)c4ccc(Br)s4)C3)no2)cc1 (centres undefined) the inhibition was 7.38% (inactive). With COC(=O)C1CN(CC(C)C)CCS(=O)(=O)N1Cc1ccc(C)cc1 (centres undefined) the inhibition was 2.37% (inactive). With COC(=O)C[C@@H]1CC[C@H]2[C@@H](COc3ccc(NS(=O)(=O)CC(F)(F)F)cc3C(=O)N2C)O1 the inhibition was 10.4% (inactive). With CC(C)(C)c1ccc(S(=O)(=O)NC(=O)C2(C)CCN2C(=O)CC2CC2)cc1 (centres undefined) the inhibition was -2.61% (inactive). In the case of CCOC(=O)C1(S(=O)(=O)c2ccc(Cl)cc2)CCN(Cc2ccccc2)CC1, the inhibition is reported as -3.97% (inactive). Cc1cc2ccccc2n1CCNC(=O)COc1ccc2ccccc2c1 was tested, and the inhibition was 40.9% (active). For CC(=O)N1N=C(c2ccncc2)OC1(Cc1ccccc1)Cc1ccccc1, the inhibition was -3.49% (inactive). With O=C(NNC(=S)Nc1ccccc1)c1cccc(S(=O)(=O)N2CCOCC2)c1 the inhibition was 1.73% (inactive). Cc1ccc(C)c(NC(=O)NNC(=O)c2ccc3ccccc3c2O)c1 was tested, and the inhibition was 8.45% (inactive). COC(=O)[C@H](C(C)C)N1CCc2nnn(Cc3ccc(C)cc3)c2-c2ccccc2S1(=O)=O was tested, and the inhibition was 8.58% (inactive). In the case of O=Nc1c(O)cc(O)c2ccccc12, the inhibition is reported as 55.7% (active). With CC1(C)OC(=O)C(=CNC(CO)C(=O)O)C(=O)O1 (centres undefined) the inhibition was 5.15% (inactive). COC(=O)[C@]12C[C@H](CC(=O)NCc3ccccc3)C(=O)N(Cc3ccccc3)C1=C[C@H](COCc1ccccc1)O[C@@H]2C was tested, and the inhibition was -5.73% (inactive). Cc1cc(=O)[nH]c(SCC(=O)Nc2ccc(F)cc2F)n1 was tested, and the inhibition was 2.2% (inactive). With CCOC(=O)C1CCN(C(=O)C2(NC(=O)Nc3cccc(F)c3)CCCCC2)CC1 the inhibition was -0.97% (inactive). For O=C(CN(Cc1ccc(Br)cc1)S(=O)(=O)c1ccccc1)NCc1ccncc1, the inhibition was -0.4% (inactive). CC/C(=C(/c1ccccc1)c1ccc(OCC[N+](C)(C)C)cc1)c1ccccc1 was tested, and the inhibition was 30% (active). CCC1(CC)NC(=O)N(CC(=O)OCC(=O)Nc2ccc(C(F)(F)F)cc2)C1=O was tested, and the inhibition was -3.48% (inactive). With Cc1cc2nc(-c3ccco3)c(Cc3cccc(F)c3)n2c(C)c1Br the inhibition was 10.5% (inactive). CC(C)C[C@H](NC(=O)CC1CCCC1)C(=O)N1CCC[C@H]1C(=O)NCc1ccccc1 was tested, and the inhibition was 0.46% (inactive). With O=C(CN1CCCCCC1)N1c2ccccc2Sc2ccc(C(F)(F)F)cc21 the inhibition was -5.91% (inactive). With O=[N+]([O-])/C=C/c1ccc2c(ccn2Cc2ccccc2)c1 the inhibition was -15% (inactive). With CS(=O)(=O)N1CCCC(C(=O)Nc2ccccc2C(F)(F)F)C1 (centres undefined) the inhibition was -11.1% (inactive). With Cc1ccc(NS(=O)(=O)c2ccc(N/N=C/c3ccccc3OCC(=O)O)c([N+](=O)[O-])c2)c(C)c1 the inhibition was 52.1% (active). For COc1ccc2c(C(C)c3ccc(N)cc3)cn(C)c2c1 (centres undefined), the inhibition was -3.15% (inactive). In the case of COc1ccc(-c2noc(C(C)NS(=O)(=O)c3ccc(NC(C)=O)cc3)n2)cc1 (centres undefined), the inhibition is reported as 0.4% (inactive). For COC(=O)c1cc(N2CCNCC2)nc2ccccc12, the inhibition was 1.72% (inactive). In the case of COc1cccc2c1C(=O)c1c(O)c3c(c(O)c1C2=O)CC(O)(C(C)=NNC(=O)c1ccc(Cl)c(Cl)c1)CC3OC1CC(N)C(O)C(C)O1 (centres undefined), the inhibition is reported as 67.4% (active). In the case of Cc1ccc(Nc2ccccc2N)cc1, the inhibition is reported as 28.9% (inactive). With O=C(COc1ccc(Cl)cc1)NCCSc1ccccc1 the inhibition was -6.3% (inactive). COC(=O)c1ccccc1-n1cc(COC(=O)NCCc2ccccc2)nn1 was tested, and the inhibition was 4.86% (inactive). For Oc1ccc(/C=N/Nc2ccc(C(F)(F)F)cn2)cc1O, the inhibition was 36.2% (active). In the case of Cc1c(NC(=O)C(=O)N/N=C/c2cccs2)c(=O)n(-c2ccccc2)n1C, the inhibition is reported as 3.46% (inactive). With C=C1C(C(C)C)N(C)C2=NC(c3ccccc3)CC(=O)N12 (centres undefined) the inhibition was -4.4% (inactive). O=S1(=O)c2ccc(Br)cc2-n2nncc2CN1Cc1cccc(Cl)c1 was tested, and the inhibition was -5.52% (inactive). CCc1ccccc1NC(=S)Nc1cc(OC)c(NC(=O)C(C)C)cc1OC was tested, and the inhibition was 33.4% (active). With COC(=O)c1cccc(Cn2ccc3ccc(-c4ccc5ccn(C(=O)c6ccccc6C)c5c4)cc32)c1 the inhibition was 1.96% (inactive).
